Test results published in ChEMBL document CHEMBL3576824, “Phenolic diterpenoid derivatives as anti-influenza a virus agents” (ACS Med Chem Lett, 2015).
Activity calls are given as the source filed them.

Tests used:
[1] = Cytotoxicity against MDCK cells assessed as reduction of cell viability; format: cell-based, Canis lupus familiaris; conditions: dog
Summary of the method: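 Uninfected MDCK cells. CC50 is the concentration (μM) that reduced cell viability by 50%.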

[2] = system: Influenza A virus; assay: Antiviral activity against oseltamivir-sensitive Influenza A virus (A/Hong Kong/8/68(H3N2)) infected in MDCK cells assessed as protection against virus-induced cytocidal effect at 20 uM after 48 hrs by CellTiter-Glo assay relative to control; format: functional
Summary of the method: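 Same cytocidal protection assay in MDCK cells with H3N2 virus, tested at concentrations up to 20 μM. The read-out is the percent inhibition of viral cytocidal effect, with 50% used as the threshold.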

[3] = Metabolic stability in human plasma assessed as compound remaining at 1 uM after 10 mins by reverse phase HPLC analysis; format: ADME, cell-free; conditions: read-out: Stability
Summary of the method: (§1)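 Compound incubated in 80% human plasma at 37 °C for varying times. Initial and remaining parent compound were quantified by reverse-phase HPLC. Benfluorex served as control. Data are averages of duplicate experiments.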

[4] = system: Influenza A virus; assay: Antiviral activity against oseltamivir-sensitive Influenza A virus (A/Hong Kong/8/68(H3N2)) assessed as inhibition of viral infectivity in MDCK cells at 10 uM after 6 hrs by FITC conjugated anti-NP antibodies/DAPI staining-based confocal microscopic analysis; format: functional, organism-based
Summary of the method: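 MDCK cells were infected at MOI = 1 in the presence of 10 μM compound for 6 h. Infected cells were stained with FITC-conjugated anti-NP antibody, with DAPI as nuclear stain, and imaged by confocal microscopy. Infected cells without compound served as control.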

[5] = Metabolic stability in human plasma assessed as compound remaining at 1 uM after 2 hrs by reverse phase HPLC analysis; format: ADME, cell-free; conditions: read-out: Stability; summary of the method: as §1

| Compound | CC50 [1] [µM] | Activity [2] [%] | remaining at 10 min, 1 µM [3] [%] | inhibition [4] | remaining at 2 h, 1 µM [5] [%] |
| --- | --- | --- | --- | --- | --- |
| COC(=O)[C@@]1(C)CCC[C@]2(C)c3cc(OC(=O)CCCCCBr)ccc3CC[C@@H]12 | > 40 | <50 | – | – | – |
| C[C@]1(C(=O)O)CCC[C@]2(C)c3cc(OC(=O)CCC(=O)O)ccc3CC[C@@H]12 | > 40 | <50 | – | – | – |
| COC(=O)[C@@]1(C)CCC[C@]2(C)c3cc(OC(=O)CCC(=O)O)ccc3CC[C@@H]12 | > 40 | <50 | – | – | – |
| COC(=O)[C@@]1(C)CCC[C@]2(C)c3cc(OC)ccc3C(=O)C[C@@H]12 | > 40 | <50 | – | – | – |
| C[C@]1(C(=O)OCc2ccccc2)CCC[C@]2(C)c3cc(OC(=O)CCC(=O)O)ccc3CC[C@@H]12 | > 40 | <50 | – | – | – |
| COC(=O)[C@@]1(C)CCC[C@]2(C)c3cc(OC(=O)CCCC(=O)O)ccc3CC[C@@H]12 | > 40 | <50 | – | – | – |
| COC(=O)[C@@]1(C)CCC[C@]2(C)c3cc(OCCC(=O)O)ccc3CC[C@@H]12 | > 40 | <50 | – | – | – |
| C[C@]1(C(=O)OCc2ccccc2)CCC[C@]2(C)c3cc(OCCC(=O)O)ccc3CC[C@@H]12 | > 40 | <50 | – | – | – |
| C=CC(=O)Oc1ccc2c(c1)[C@@]1(C)CCC[C@](C)(C(=O)NC)[C@@H]1CC2 | > 40 | <50 | – | – | – |
| COC(=O)[C@@]1(C)CCC[C@]2(C)c3cc(OC(=O)CCCCBr)ccc3CC[C@@H]12 | > 40 | <50 | – | – | – |
| COC(=O)[C@@]1(C)CCC[C@]2(C)c3cc(OC(C)=O)ccc3CC[C@@H]12 | > 40 | <50 | 30 | – | – |
| COC(=O)[C@@]1(C)CCC[C@]2(C)c3cc(OC(=O)CCBr)ccc3CC[C@@H]12 | > 40 | <50 | – | Active | – |
| C[C@]1(C(=O)OCc2ccccc2)CCC[C@]2(C)c3cc(O)ccc3CC[C@@H]12 | > 40 | <50 | – | – | – |
| COC(=O)[C@@]1(C)CCC[C@]2(C)c3cc(OC(=O)C(C)C)ccc3CC[C@@H]12 | > 40 | <50 | – | – | – |
| CNC(=O)[C@@]1(C)CCC[C@]2(C)c3cc(O)ccc3CC[C@@H]12 | > 40 | <50 | – | – | – |
| C=CC(=O)Oc1ccc2c(c1)[C@@]1(C)CCC[C@](C)(C(=O)OCc3ccccc3)[C@@H]1CC2 | > 40 | <50 | – | – | – |
| COC(=O)[C@@]1(C)CCC[C@]2(C)c3cc(OC(=O)C4CC4)ccc3CC[C@@H]12 | > 40 | <50 | – | – | – |
| COC(=O)[C@@]1(C)CCC[C@]2(C)c3cc(OC)ccc3CC[C@@H]12 | > 40 | <50 | – | – | – |
| C=CC(=O)Oc1ccc2c(c1)[C@@]1(C)CCC[C@](C)(C(=O)OC)[C@@H]1CC2 | > 40 | <50 | – | – | – |
| C[C@]1(C(=O)O)CCC[C@]2(C)c3cc(O)ccc3CC[C@@H]12 [PODOCARIC ACID] | 91.2 | <50 | – | – | – |
| CC(C)c1c(O)ccc2c1CC[C@H]1C(C)(C)CCC[C@]21C [TOTAROL] | 21 | <50 | – | – | – |
| COC(=O)[C@@]1(C)CCC[C@]2(C)c3cc(OC(=O)C(C)F)ccc3CC[C@@H]12 (stereo partly specified) | > 40 | <50 | – | – | – |
| COC(=O)[C@@]1(C)CCC[C@]2(C)c3cc(O)ccc3CC[C@@H]12 | > 40 | <50 | – | – | 86 |
| COC(=O)[C@@]1(C)CCC[C@]2(C)c3cc(OC(=O)CCCBr)ccc3CC[C@@H]12 | > 40 | <50 | – | – | – |
